# Screening results: PubChem, Broad Institute
# FGF22 binding: FGF22 (human) thermal shift binding; recombinant FGF22 thermal shift, SYPRO orange fluorescence; percent of sucrose octasulfate shift, DMSO zero; actives 1.5% (n = 340,000); activity (Tm shift, normalised), % at 9.99 µM; AID 651658; Q9HCT0;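 active means mean Tm shift, scaled 0 neutral to 100 positive control, at about 1.3% or above, every replicate too, limit read from the data; inconclusive means no clear call, values can overlap the other calls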
# Target sequence (Q9HCT0 whole entry, looked up): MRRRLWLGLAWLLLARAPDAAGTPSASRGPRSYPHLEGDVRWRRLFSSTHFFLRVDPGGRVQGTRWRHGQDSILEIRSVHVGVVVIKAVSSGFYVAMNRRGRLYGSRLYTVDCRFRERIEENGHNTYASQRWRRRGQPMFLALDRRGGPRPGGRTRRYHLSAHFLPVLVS
# DENV2 CPE rescue: inhibitors of DENV2 cytopathic effect. DENV2-infected cells, cytopathic effect rescue, plate reader. CPE inhibition, % at 9.99 µM. actives 1.7% (n = 350,000); in the data active means CPE inhibition above about 20%, passing the limit was not always enough; inconclusive means no clear call, values can overlap the other calls; tested in BHK-21 cells
# Xi reactivation: reactivates the inactive X chromosome in mouse fibroblasts; XiGFP mouse fibroblasts, % GFP-positive cells imaging, 3 d; cells co-treated with 5-aza-dC sensitizer; scaled so ellipticine positive control = 100%; activation, % at 7.58 µM; actives 0.055% (n = 360,000);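 active means mean normalized replicate activation at least 10% and every replicate at or above 10%; inconclusive means only one of the two criteria met; inactive means mean below 10% and not all replicates reach 10%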
#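 System: XiGFP fibroblasts, SV40-immortalized. Medium: DMEM plus 5-aza-dC sensitizer. Doses: single point. Timing: 3 d treatment, 15 min room-temperature fixation. Control set: ellipticine 6 µM.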
# FN deposition inh: fibronectin deposition inhibition. AH1F fibroblasts, Alexa488-fibronectin deposition fluorescence, overnight. inhibition, % at 12.6 µM. actives 0.086% (n = 350,000). AID 743247;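 active means mean inhibition across replicates of 30% or more, regardless of how many single replicates reach that level; inconclusive means mean under 30% yet at least half of replicates reach 30%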
#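 Assay system: AH1F fibroblasts / Quantity: 10000 cells per well / Medium: DMEM plus 2% serum, read in PBS / Reagent: labelled fibronectin 24 nM / Dosing: single dose, pinned / Times: 1 h cell attachment, overnight exposure to compound and label / Signal: fluorescence, ex 485 nm, em 525 nm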
# SIRT5 inh: blocks human SIRT5 desuccinylation of peptide; actives 1.1% (n = 330,000); AID 652115; Purified SirT5, succinyl-peptide AMC, trypsin-coupled fluorescence; inhibition, % at 15 µM; Q9NXA8; in the data active means inhibition above about 15%; inconclusive means no clear call, values can overlap the other calls
# Target sequence (Q9NXA8 whole entry, looked up): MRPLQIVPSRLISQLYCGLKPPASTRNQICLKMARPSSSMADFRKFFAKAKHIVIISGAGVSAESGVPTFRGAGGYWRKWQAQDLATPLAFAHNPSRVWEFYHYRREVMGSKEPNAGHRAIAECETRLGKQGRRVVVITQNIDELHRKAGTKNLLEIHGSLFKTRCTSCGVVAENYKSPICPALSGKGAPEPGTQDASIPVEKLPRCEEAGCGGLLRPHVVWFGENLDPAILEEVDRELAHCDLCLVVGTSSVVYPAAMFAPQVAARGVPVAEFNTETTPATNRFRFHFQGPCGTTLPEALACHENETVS
# ARNT TACC3 PPI: ARNT/TACC3 interaction disruption; Q9Y6A5; AID 623870; actives 0.66% (n = 390,000); inhibition, % at 9.99 µM; AlphaScreen His-ARNT PAS-B/GST-TACC3 binding, luminescence; TACC3 fragment carries E629A point mutation;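 active means mean inhibition of replicates at least 50% and at least half of replicates each reaching 50%; inconclusive means half or more replicates reach 50% but mean below 50%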
# Hits are given with their value; 0 = inactive; ? = inconclusive; - = not tested or not shown. Rows were chosen to be rich in hits. Some 3.8% of all compounds tested hit in one or more screens of this group.
SMILES,FGF22 binding,DENV2 CPE rescue,Xi reactivation,FN deposition inh,SIRT5 inh,ARNT TACC3 PPI
O=C(c1ccncc1)N1C[C@@H]2[C@H](c3ccccc31)[C@@H](CO)N2C(=O)c1ccccc1F,0,0,0,-,0,0
COc1cc(NC(=O)CN(C)S(=O)(=O)c2ccc(C)cc2)cc(OC)c1,-,-,-,0,-,0
C[C@@H]1CCCCO[C@H](CN(C)CC2CCCCC2)[C@H](C)CN([C@H](C)CO)C(=O)c2cc(NC(=O)Nc3ccc(C(F)(F)F)cc3)ccc2O1,0,0,0,0,100.0,0
Cc1ccc(S(=O)(=O)N[C@@H]2CC[C@@H](CC(=O)NCc3ccccc3F)O[C@@H]2CO)cc1,0,0,0,-,0,0
C[C@H](CO)N1C[C@H](C)[C@@H](CN(C)Cc2ccc3c(c2)OCO3)Oc2ccc(NC(=O)Nc3ccc(C(F)(F)F)cc3)cc2CC1=O,0,0,0,-,0,0
Cc1cccc(NC(=S)N/N=C/c2cccc(O)c2)c1C,0,0,0,0,0,0
CC(=O)Nc1cccc(-c2cc(NC=O)c3ncc(-c4ccc(C(C)=O)cc4)n3c2)c1,0,34.0,0,0,-,-
CC(C)C[C@@H](CO)N1CCN(Cc2cccc(C#N)c2)CCC1=O,0,20,0,0,-,0
S=C(NCc1ccccc1)NC1CCCc2ccccc21 (configuration not stated),0,0,0,-,112.0,-
N#Cc1c(-c2ccccc2)nc(SCC(=O)Nc2ccccc2)[nH]c1=O,-,-,0,0,-,0
CN(Cc1ccccc1)C(=O)c1nc2ccccn2c1CN1CCC(N2CCOCC2)CC1,0,0,0,0,15,0
CC(=O)N1[C@H](C)C=C[C@]1(Cc1ccccc1)C(=O)NCc1cc(F)cc(C(F)(F)F)c1,0,0,0,0,23,0
C[C@H]1CN([C@@H](C)CO)C(=O)c2cc(C#CC(C)(C)O)cnc2O[C@H]1CN(C)C(=O)C1CCC1,0,0,0,-,0,0
O=[N+]([O-])c1c(Nc2cccc(O)c2)cc(Cl)c2nonc12,0,0,0,35,0,0
O=C(NNc1nc(N2CCOCC2)nc(N2CCOCC2)n1)Nc1ccc(Cl)cc1,0,0,0,0,15,-
CO[C@@H]1CN(C)C(=O)c2ccc(NC(C)=O)cc2OC[C@H](C)N(C(=O)Cc2ccccn2)C[C@H]1C,0,0,0,0,16.1,0
CC(C)(C)OC(=O)NCCCCCO,0,0,0,0,0,0
C[C@H]1CN([C@@H](C)CO)C(=O)c2cc(C3=CCCCC3)cnc2O[C@H]1CN(C)C(=O)c1ccncc1,0,0,0,-,0,0
C[C@@H]1CN([C@@H](C)CO)C(=O)c2cc(NC(=O)Nc3ccccc3)ccc2O[C@@H]1CN(C)Cc1ccc(Oc2ccccc2)cc1,0,0,0,-,17,0
Cc1cccnc1CN1CCN(C(=O)c2cc(COc3ccc4ncccc4c3)on2)CC1,0,0,0,0,0,0
CCC(=O)N(C)C[C@H]1Oc2cc(C#Cc3ccccc3)ccc2S(=O)(=O)N([C@@H](C)CO)C[C@H]1C,0,0,0,0,0,0
C[C@@H]1CN(C)C(=O)c2cccnc2O[C@@H]1CN(C)S(C)(=O)=O,-,-,0,0,-,-
CCCC#Cc1ccc([C@@H]2[C@H]3CN(S(=O)(=O)c4ccccc4F)CCCCN3[C@H]2CO)cc1,-,-,0,-,-,0
COc1ccc(S(=O)(=O)Nc2ccc3c(c2)C(=O)N([C@H](C)CO)C[C@H](C)[C@@H](CN(C)Cc2ccc(C(=O)O)cc2)OCCCC[C@@H](C)O3)cc1,0,33,0,-,0,0
Cn1cccc1C(=O)C(=O)Nc1ccccc1C(F)(F)F,43.2,0,0,0,0,0
